Laboratory results published in PMC5378272 (Cancer Science, 2017).
Values belong to the compound of their own block, whether it stands above or below them.

Key:
c‐RAF = c‐RAF (Homo sapiens, UniProt P04049, Y340D/Y341D); experiment: Kinase inhibition assay; conditions: Biochemical IC50, cell-free
DDR2 = target: T1, DDR2 (Homo sapiens, UniProt Q16832); experiment: Kinase inhibition assay; conditions: Biochemical IC50, cell-free
T1 sequence (Q16832 22-855): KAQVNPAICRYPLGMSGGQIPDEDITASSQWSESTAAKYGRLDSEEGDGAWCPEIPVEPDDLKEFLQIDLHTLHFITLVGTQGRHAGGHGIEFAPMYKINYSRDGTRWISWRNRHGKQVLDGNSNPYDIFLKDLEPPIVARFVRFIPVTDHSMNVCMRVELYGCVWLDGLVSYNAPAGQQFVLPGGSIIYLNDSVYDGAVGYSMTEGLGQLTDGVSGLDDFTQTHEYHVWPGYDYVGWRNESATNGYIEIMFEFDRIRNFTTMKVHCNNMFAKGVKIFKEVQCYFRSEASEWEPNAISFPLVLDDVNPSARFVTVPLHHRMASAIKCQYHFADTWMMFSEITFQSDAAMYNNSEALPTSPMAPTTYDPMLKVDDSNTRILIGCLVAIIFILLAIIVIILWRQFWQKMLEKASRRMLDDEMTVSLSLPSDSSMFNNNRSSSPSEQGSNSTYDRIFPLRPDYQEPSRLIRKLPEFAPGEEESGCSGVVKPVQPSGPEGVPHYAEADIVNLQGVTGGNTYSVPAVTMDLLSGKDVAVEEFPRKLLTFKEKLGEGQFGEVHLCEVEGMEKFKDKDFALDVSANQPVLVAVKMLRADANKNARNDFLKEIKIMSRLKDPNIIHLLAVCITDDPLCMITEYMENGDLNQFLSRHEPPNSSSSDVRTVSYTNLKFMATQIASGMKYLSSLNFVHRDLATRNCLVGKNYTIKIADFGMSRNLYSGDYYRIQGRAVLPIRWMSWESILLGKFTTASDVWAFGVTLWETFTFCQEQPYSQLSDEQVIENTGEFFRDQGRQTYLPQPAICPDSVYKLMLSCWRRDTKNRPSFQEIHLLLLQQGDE

PLK1 = PLK1 (Homo sapiens, UniProt P53350); experiment: Kinase inhibition assay; conditions: Biochemical IC50, cell-free
Sequence of PLK1 (P53350 whole entry): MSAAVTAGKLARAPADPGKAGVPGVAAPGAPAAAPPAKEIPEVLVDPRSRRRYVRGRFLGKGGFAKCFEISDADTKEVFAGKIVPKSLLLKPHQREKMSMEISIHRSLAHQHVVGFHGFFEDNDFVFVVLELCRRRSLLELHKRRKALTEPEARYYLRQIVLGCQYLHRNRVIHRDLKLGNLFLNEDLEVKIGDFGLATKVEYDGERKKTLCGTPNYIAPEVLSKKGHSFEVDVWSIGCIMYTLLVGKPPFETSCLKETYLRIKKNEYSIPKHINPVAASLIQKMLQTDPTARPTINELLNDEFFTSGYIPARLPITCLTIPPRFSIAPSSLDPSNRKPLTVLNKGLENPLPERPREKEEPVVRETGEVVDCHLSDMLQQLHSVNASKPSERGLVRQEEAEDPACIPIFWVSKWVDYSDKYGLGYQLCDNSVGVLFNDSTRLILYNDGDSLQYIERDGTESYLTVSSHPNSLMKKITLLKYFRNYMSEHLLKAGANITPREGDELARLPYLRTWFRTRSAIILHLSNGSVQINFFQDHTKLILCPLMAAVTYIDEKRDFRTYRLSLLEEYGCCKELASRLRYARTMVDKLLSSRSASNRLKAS

PLK3 = PLK3 (Homo sapiens, UniProt Q9H4B4); experiment: Kinase inhibition assay; conditions: Biochemical IC50, cell-free
Sequence of PLK3 (Q9H4B4 whole entry): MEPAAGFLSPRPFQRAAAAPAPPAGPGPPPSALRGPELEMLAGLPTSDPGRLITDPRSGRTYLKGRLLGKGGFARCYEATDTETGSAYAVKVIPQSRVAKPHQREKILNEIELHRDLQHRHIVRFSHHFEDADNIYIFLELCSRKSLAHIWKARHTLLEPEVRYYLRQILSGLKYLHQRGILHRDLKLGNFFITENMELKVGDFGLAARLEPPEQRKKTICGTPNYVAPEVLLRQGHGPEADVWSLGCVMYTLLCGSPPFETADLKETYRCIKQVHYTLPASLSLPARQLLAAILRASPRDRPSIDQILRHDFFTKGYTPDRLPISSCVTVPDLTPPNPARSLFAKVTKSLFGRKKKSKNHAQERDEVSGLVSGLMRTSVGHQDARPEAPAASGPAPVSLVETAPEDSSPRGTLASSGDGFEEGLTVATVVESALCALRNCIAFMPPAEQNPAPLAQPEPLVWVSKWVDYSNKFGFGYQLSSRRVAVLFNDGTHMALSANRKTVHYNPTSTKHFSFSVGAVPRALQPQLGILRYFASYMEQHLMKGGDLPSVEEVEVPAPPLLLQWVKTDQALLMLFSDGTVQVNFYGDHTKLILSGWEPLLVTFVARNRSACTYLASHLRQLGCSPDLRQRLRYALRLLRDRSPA

Molt‐4 cells [1] = experiment: Growth inhibition of tumor cells; assay type: cell-based; conditions: Homo sapiens, MOLT-4, 120 h, read-out: GI50, growth inhibition
Colo‐320 cells = experiment: Growth inhibition of tumor cells; assay type: cell-based; conditions: Homo sapiens, COLO 320, 120 h, read-out: GI50, growth inhibition
VEGFR2 = VEGFR2 (Homo sapiens, UniProt P35968); experiment: Western blotting of VEGF-stimulated VEGFR2 phosphorylation in HUVEC; assay type: cell-based; conditions: 1 h pre-treatment, VEGF 100 ng/mL 15 min, western blot
Sequence of VEGFR2 (P35968 20-1356): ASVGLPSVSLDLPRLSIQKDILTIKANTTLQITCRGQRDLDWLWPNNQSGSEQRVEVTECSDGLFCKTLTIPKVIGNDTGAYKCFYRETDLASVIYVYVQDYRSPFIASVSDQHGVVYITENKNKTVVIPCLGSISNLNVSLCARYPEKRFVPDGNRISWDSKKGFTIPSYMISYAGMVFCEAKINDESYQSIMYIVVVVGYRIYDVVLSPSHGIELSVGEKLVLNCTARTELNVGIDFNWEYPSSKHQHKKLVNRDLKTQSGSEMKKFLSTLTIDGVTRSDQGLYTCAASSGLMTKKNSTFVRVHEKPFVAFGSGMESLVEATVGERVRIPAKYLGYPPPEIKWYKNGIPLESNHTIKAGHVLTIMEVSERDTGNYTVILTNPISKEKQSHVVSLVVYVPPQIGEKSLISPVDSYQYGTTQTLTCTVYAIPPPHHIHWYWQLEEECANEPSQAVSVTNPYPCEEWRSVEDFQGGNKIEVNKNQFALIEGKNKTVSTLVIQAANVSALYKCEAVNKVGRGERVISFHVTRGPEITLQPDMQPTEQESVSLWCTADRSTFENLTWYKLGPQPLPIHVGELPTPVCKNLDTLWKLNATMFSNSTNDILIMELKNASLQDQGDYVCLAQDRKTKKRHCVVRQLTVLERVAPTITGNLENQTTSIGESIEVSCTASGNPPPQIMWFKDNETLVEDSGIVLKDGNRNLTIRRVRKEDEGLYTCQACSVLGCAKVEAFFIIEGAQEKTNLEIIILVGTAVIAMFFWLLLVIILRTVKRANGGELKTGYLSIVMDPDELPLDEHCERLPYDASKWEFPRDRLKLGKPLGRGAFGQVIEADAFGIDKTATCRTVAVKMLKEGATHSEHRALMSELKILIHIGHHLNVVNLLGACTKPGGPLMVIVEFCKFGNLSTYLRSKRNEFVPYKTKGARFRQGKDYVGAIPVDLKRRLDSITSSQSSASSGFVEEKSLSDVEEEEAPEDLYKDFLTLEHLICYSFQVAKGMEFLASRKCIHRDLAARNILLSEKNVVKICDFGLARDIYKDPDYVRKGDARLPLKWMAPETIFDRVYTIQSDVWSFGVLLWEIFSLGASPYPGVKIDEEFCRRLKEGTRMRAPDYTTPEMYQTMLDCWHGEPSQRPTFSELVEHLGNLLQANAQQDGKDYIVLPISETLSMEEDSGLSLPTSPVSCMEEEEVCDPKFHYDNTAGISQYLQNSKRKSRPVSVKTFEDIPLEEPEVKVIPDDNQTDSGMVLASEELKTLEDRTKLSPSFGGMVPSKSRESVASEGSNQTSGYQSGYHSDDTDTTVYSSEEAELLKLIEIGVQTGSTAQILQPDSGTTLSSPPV
In short: (§1)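 Cells (1.5 × 10⁶) were seeded for 24 h, then serum-starved overnight. They were pretreated 1 h with test compound and stimulated with 100 ng/mL ligand for 15 min: rhM‐CSF for CSF‐1R‐transfected 293A (DMEM, 10% FBS) and VEGF165 for HUVEC. Whole-cell lysates were immunoblotted for phospho-CSF1R or phospho-VEGFR2, with total receptor and β‐actin as internal controls.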

CSF‐1R = CSF‐1R (Homo sapiens, UniProt P07333); assay type: cell-based; conditions: CSF‐1R‐transfected 293A cells, M‐CSF 100 ng/mL, western blot
Sequence of CSF‐1R (P07333 20-972): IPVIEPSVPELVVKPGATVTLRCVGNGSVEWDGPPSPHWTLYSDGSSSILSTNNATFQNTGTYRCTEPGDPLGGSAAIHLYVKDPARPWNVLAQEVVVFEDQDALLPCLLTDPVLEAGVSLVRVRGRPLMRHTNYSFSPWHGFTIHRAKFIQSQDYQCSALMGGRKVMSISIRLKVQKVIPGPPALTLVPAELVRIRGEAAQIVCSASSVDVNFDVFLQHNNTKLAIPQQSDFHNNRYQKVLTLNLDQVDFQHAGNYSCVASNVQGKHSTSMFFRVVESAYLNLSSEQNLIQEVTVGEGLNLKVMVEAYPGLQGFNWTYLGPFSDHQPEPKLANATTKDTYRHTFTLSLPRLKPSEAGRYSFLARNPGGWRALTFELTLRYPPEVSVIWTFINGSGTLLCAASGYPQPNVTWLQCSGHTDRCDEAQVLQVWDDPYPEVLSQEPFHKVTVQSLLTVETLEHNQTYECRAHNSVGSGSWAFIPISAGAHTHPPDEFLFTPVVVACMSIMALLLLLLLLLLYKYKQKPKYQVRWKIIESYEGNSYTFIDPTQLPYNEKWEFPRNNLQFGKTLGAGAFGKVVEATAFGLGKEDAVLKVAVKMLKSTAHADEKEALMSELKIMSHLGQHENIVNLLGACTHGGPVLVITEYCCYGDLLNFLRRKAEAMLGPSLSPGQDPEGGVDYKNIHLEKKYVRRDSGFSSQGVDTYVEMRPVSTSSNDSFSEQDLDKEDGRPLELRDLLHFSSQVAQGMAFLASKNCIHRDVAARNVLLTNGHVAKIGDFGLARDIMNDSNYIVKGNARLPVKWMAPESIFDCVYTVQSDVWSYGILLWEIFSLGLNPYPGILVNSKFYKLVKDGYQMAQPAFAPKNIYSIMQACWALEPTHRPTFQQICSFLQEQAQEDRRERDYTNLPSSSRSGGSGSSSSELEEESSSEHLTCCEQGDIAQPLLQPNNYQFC
In short: as §1

Aurora B = experiment: Western blotting of p‐H3; assay type: cell-based, human; conditions: Molt‐4 cells, 24 h, western blot, concentrations up to 6 μM
Molt‐4 cells [2] = experiment: Cell cycle analysis by flow cytometry; assay type: cell-based, human; conditions: Molt‐4, 3 μM, 24 h; control group 14.9%
HUVEC = experiment: Tube formation assay; assay type: cell-based, human; conditions: HUVEC on Matrigel, 1.5 or 5 μM, 24 h, vs control
In short: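 HUVEC were maintained in endothelial cell medium with 5% FBS, heparin (50 μg/mL) and ECGS (50 μg/mL). Matrigel was polymerised 45 min at 37°C. 4 × 10⁴ cells in complete medium were seeded onto it with vehicle or test compound and incubated 24 h. Networks were imaged by light microscopy and scored as mean loops per field and total branch length (pixels). Results are mean ± SD of five experiments; t-test versus vehicle.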

COLO‐320 tumor = experiment: COLO‐320 xenograft in SCID mice, tumor tissue analysis; assay type: in vivo; conditions: oral 2.5 or 20 mg/kg/day, 12 days
In short: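 COLO-320 cells implanted s.c. in SCID mice; established tumors dosed orally once daily for 12 days at 2.5 or 20 mg/kg/day, with compound suspended in 0.5% (w/v) CMC-Na. Half of each tumor went to histone extraction and western blot for p-H3 (Ser10) vs total H3, with normal colon as comparator. The other half was formalin-fixed and paraffin-embedded for IHC (CD34, p-H3 Ser10, Ki67).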

4T1 breast cancer cells = experiment: 4T1 breast cancer model in BALB/c mice, tumor tissue immunohistochemistry; assay type: in vivo
HCT‐8 = experiment: Tumor xenograft model; assay type: in vivo, BALB/c athymic mice; conditions: HCT‐8 xenograft, oral once daily
In short: (§2)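 Subjects were 6-week-old female BALB/c athymic mice. Tumour cells in 200 μL serum-free medium were implanted s.c. At 100–150 mm³, mice were randomised (n = 8/group) and dosed by oral gavage once daily with test compound in 0.5% CMC‐Na, sunitinib or vehicle. Doses were 2.5–20 mg/kg for HCT‐8 and SMMC‐7721, and 5–40 mg/kg for A549. Volumes were measured every 3–4 days over 33 or 43 days. Percent TGI at last treatment was computed versus vehicle.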

SMMC‐7721 = experiment: Tumor xenograft model; assay type: in vivo, BALB/c athymic mice; conditions: SMMC‐7721 xenograft, oral once daily
In short: as §2

MGC‐803 = experiment: Tumor xenograft model; assay type: in vivo, BALB/c athymic mice; conditions: MGC‐803 xenograft; for tumor growth: oral once daily
A549 = experiment: Tumor xenograft model; assay type: in vivo, BALB/c athymic mice; conditions: oral once daily, 5 to 40 mg/kg
In short: as §2

[3] = test system: human blood‐derived monocytes; conditions: M‐CSF 100 ng/mL, 6 days, 0.3 μM
[4] = immunohistochemistry, vs vehicle

Sequence of c‐RAF (P04049 306-648 Y340D/Y341D limits assumed): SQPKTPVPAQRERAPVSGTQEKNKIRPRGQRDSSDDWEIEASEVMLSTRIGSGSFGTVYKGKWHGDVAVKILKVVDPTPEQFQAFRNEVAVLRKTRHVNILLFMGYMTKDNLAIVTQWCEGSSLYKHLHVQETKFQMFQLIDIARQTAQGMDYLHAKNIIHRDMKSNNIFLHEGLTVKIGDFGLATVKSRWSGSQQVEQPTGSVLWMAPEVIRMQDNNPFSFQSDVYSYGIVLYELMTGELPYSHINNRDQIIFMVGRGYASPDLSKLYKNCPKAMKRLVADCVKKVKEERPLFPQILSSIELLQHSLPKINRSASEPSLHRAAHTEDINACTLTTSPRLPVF

- IC50 (c‐RAF): 100 to 500 nM
- IC50 (DDR2): 100 to 500 nM
- IC50 (PLK1): 100 to 500 nM
- IC50 (PLK3): 100 to 500 nM
- GI50 (Molt‐4 cells [1]): 2140 nM
- GI50 (Colo‐320 cells): 840 nM
- ligand‐stimulated VEGFR2 tyrosine phosphorylation (VEGFR2): concentration‐dependent inhibition
- CSF‐1R phosphorylation induced by M‐CSF (CSF‐1R): concentration‐dependent inhibition
Compound: COc1ccc2c(Oc3ccc4c(C(=O)Nc5ccccc5N)cccc4c3)ccnc2c1 [CS2164, N‐(2‐aminophenyl)‐6‐[(7‐methoxy‐4‐quinolinyl)oxy]‐1‐naphthalenecarboxamide]
- level of p‐H3 (Ser10‐phosphorylated histone 3) (Aurora B): substantial reduction
- cells in G2/M phase (of cell cycle phases) (Molt‐4 cells [2]): 59.5%
- number of loops of tubular network structures (HUVEC): significant reductions
- total branch lengths of tubular network structures (HUVEC): significant reductions
- vascularization in tumor tissues (COLO‐320 tumor): decreased vascularization
- CD34 staining in tumor tissues (COLO‐320 tumor; immunohistochemistry): remarkably reduced
- tissue Ki67 staining (COLO‐320 tumor; [4]): substantial dose‐dependent decrease
- tissue p‐H3 staining (COLO‐320 tumor; [4]): substantial dose‐dependent decrease
- p‐H3 levels in tumor tissue by western blotting (COLO‐320 tumor; only tumor tissue, not normal colonic tissue): reduced p‐H3 levels
- tissue CD11b^+ macrophage infiltration (4T1 breast cancer cells; oral 20 mg/kg daily, day 12, immunohistochemistry): decreased
- CSF‐1R^+ cells in tumor tissue (4T1 breast cancer cells; oral 2.5 or 20 mg/kg/day, 12 days, immunohistochemistry): dramatic reduction
- 50% tumor growth inhibition (TGI50) dose (HCT‐8): 2.5 mg/kg
- 50% tumor growth inhibition (TGI50) dose (SMMC‐7721): 2.5 mg/kg
- efficacy compared with sunitinib at 40 mg/kg (MGC‐803; CS2164 at 5 mg/kg oral daily): comparable
- tumor growth (MGC‐803; 1 mg/kg): started to demonstrate tumor growth inhibition
- tumor growth (MGC‐803; 5 mg/kg): near complete inhibition
- TGI50 dose (A549): around 5 mg/kg
- M‐CSF induced differentiation and proliferation of monocytes [3]: almost complete inhibition

Compound: CCN(CC)CCNC(=O)c1c(C)[nH]c(/C=C2\C(=O)Nc3ccc(F)cc32)c1C [sunitinib, reference compound]
- level of p‐H3 (Ser10‐phosphorylated histone 3) (Aurora B): little inhibitory activity
- cells in G2/M phase (of cell cycle phases) (Molt‐4 cells [2]): 20.4%

Compound: CNC(=O)c1cc(Oc2ccc(NC(=O)Nc3ccc(Cl)c(C(F)(F)F)c3)cc2)ccn1 [sorafenib]
- cells in G2/M phase (of cell cycle phases) (Molt‐4 cells [2]): 13.3%
